The target in experiment [1] is T1, Toll-like receptor 8 (Homo sapiens) (UniProt Q9NR97).
T1 sequence (whole entry): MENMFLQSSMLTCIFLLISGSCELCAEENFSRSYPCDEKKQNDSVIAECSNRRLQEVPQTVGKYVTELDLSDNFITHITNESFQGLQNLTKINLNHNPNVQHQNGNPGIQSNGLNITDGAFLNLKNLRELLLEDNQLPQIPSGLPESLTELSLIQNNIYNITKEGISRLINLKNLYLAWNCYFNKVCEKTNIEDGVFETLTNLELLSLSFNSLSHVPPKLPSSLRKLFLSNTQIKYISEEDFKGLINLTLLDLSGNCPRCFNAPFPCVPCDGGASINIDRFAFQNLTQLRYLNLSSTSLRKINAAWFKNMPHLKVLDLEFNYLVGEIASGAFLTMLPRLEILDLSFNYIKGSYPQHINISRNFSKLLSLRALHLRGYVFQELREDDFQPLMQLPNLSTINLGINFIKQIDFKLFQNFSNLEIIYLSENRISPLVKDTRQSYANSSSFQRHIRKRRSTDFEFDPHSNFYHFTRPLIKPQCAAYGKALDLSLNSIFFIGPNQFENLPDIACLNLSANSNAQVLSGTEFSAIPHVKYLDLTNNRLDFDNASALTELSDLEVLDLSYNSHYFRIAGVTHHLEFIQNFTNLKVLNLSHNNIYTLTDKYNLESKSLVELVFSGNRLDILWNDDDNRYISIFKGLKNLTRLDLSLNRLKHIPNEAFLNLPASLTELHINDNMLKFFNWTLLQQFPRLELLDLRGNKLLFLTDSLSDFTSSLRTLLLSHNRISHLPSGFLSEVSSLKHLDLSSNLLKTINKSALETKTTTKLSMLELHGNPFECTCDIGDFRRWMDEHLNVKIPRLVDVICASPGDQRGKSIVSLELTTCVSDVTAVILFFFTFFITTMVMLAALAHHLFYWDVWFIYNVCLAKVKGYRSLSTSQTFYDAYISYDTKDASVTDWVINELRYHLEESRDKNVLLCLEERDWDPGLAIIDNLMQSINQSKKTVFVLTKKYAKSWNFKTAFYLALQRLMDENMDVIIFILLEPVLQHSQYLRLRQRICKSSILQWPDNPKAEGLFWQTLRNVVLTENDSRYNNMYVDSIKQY
The experiment can be described thus: Inhibition of human TLR8 expressed in HEK293 cells assessed as reduction in R848-induced NFkappaB production at 0.5 uM incubated for 16 hrs by quanti-blue SEAP assay. The experiment is classed as cell-based.

Experiment [2] deals with Toll-like receptor 7 (Mus musculus) (UniProt P58681). The experiment can be described thus: Inhibition of endogenous mouse TLR7 in mouse RAW264.7 cells assessed as resiquimod-induced NO production at > 5 uM incubated for 18 to 24 hrs.
Sequence of Toll-like receptor 7 (Mus musculus) (P58681 whole entry, looked up): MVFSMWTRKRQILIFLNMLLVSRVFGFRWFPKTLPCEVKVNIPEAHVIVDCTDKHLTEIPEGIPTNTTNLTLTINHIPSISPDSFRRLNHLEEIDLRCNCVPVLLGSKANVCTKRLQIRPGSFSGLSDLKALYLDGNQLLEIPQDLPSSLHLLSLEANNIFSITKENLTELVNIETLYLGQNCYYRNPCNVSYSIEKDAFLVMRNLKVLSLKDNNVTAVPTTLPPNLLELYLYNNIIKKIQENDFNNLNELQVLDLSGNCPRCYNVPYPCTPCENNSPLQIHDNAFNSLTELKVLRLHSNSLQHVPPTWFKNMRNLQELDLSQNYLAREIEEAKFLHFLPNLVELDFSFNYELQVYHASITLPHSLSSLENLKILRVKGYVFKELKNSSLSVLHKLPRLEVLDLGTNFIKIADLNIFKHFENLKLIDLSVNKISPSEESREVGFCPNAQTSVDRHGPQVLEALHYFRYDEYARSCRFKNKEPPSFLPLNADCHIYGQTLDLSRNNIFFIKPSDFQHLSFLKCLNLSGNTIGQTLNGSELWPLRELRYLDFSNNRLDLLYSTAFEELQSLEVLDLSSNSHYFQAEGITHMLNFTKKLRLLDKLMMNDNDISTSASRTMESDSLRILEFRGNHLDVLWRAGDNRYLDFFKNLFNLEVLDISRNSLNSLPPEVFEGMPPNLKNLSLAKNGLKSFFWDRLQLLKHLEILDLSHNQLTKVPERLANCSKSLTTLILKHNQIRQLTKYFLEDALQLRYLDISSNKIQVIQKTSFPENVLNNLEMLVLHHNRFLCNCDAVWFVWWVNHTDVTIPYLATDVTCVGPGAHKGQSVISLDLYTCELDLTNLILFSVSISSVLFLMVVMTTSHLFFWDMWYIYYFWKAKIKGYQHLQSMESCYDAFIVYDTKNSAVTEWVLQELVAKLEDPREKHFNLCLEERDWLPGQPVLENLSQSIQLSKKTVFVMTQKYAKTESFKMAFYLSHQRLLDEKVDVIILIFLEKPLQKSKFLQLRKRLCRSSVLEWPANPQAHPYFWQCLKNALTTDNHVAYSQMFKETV
Experiment [3] has as its target T1, Toll-like receptor 8 (Homo sapiens). The experiment can be described thus: Inhibition of human TLR8 expressed in HEK293 cells assessed as reduction in R848-induced NFkappaB production incubated for 16 hrs by quanti-blue SEAP assay. The experiment is classed as cell-based. The method in brief:
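HEK 293-Blue cells stably expressing hTLR7 or hTLR8 with an inducible SEAP reporter were incubated 16 h with compound under 1 µg/mL R848 stimulation. SEAP was read at 620 nm. Data were normalized to the R848 control, and IC50 was taken from concentration-response curves. […] Mean ± s.d., n = 3 independent experiments.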

Experiment [4] deals with T2, Toll-like receptor 9 (Homo sapiens) (UniProt Q9NR96).
T2 sequence (whole entry): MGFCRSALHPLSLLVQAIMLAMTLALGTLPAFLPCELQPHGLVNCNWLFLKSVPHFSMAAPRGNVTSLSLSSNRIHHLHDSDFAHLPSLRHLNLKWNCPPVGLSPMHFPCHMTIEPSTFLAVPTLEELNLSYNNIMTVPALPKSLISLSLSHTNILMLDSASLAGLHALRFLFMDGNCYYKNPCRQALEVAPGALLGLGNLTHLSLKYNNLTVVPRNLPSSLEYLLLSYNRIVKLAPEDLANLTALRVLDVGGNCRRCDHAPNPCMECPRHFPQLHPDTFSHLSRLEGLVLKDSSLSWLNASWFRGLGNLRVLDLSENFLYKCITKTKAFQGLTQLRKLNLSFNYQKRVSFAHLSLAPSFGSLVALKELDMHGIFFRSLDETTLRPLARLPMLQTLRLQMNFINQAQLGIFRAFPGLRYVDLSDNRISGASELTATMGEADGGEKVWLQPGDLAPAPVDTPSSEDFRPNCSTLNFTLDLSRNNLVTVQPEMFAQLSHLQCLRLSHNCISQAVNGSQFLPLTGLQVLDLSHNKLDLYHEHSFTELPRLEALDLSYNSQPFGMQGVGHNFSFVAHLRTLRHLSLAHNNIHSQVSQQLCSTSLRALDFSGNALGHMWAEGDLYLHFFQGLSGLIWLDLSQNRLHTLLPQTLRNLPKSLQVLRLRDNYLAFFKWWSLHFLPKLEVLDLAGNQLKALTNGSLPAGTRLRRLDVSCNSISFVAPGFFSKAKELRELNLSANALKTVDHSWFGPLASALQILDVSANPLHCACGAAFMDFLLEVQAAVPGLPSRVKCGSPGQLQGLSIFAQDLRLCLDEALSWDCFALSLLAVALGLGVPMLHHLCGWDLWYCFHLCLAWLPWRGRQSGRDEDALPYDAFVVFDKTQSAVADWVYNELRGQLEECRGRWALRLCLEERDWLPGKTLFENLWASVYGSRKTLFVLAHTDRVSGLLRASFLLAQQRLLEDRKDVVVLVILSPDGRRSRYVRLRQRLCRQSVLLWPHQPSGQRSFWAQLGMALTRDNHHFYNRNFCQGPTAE
Description: Inhibition of human TLR9 expressed in HEK293 cells assessed as reduction in ODN-2006-induced NFkappaB production at 3 to 5 uM incubated for 16 hrs by quanti-blue SEAP assay. It counts as cell-based. The method in brief:
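Selectivity panel in stably transfected HEK 293-Blue cells, each overexpressing one human TLR with an inducible SEAP reporter. Agonists: Pam3CSK4 (TLR1/2), Pam2CSK4 (TLR2/6), poly(I:C) (TLR3), LPS (TLR4), R848 (TLR7/8), ODN 2006 (TLR9). Cells were exposed to compound for 16 h. Activity = (raw − untreated)/(ligand + solvent − untreated), with ligand + solvent set as 100%.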

Active and inactive are the calls of the source. The rule behind the calls is not given here.

Take `O=C(Nc1ccc(Oc2cc(C(F)(F)F)cc(C(F)(F)F)c2)cc1)c1c(F)cccc1I`: in experiment [1], the inhibition entry is “inactive”. For the same compound, the inhibition result in experiment [2] is “Active”.

Regarding `O=[N+]([O-])c1c(I)cccc1Oc1ccc(-c2nnco2)cc1`, the inhibition entry in experiment [2] was “Active”.

Turning to `O=C(Nc1ccc(Oc2cncc(C(F)(F)F)c2)cc1)c1c(F)cccc1Cl`, the inhibition result in experiment [1] is “inactive”.

For `O=C(Nc1ccc(Oc2cc(C(F)(F)F)cc(C(F)(F)F)c2)cc1)c1c(F)cccc1Cl`, the inhibition result in experiment [3] is “Dose-dependent effect”. Besides, in experiment [4], the inhibition result is “Active”.
